ChEMBL document CHEMBL1131106, “Synthesis and characterization of heteroarotinoids demonstrate structure specificity relationships” (J Med Chem, 1998)

Legend:
[1] = target: T1, Retinoic acid receptor beta (Homo sapiens, UniProt P10826); assay: Transcriptional activation in CV-1 cells expressing RAR-beta receptor; format: cell-based
T1 sequence (P10826 whole entry): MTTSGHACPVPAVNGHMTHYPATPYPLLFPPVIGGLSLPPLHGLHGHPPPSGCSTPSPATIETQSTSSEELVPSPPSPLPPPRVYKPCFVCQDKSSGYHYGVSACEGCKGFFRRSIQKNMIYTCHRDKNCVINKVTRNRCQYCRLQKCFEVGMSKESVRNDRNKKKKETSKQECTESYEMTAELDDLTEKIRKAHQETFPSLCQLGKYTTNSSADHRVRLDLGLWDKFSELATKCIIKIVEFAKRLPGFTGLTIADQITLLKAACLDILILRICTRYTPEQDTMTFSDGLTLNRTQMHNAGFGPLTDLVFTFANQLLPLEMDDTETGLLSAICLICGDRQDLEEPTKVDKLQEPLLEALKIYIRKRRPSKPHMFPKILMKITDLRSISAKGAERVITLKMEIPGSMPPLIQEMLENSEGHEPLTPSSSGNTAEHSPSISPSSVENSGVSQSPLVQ
Outline: (§1)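 CV-1 cells co-transfected by calcium phosphate with receptor expression plasmid, luciferase reporter MTV-TREp-LUC (two TRE-palindromic copies; RAR assays), β-galactosidase internal control plasmid and pGEM carrier. Incubated 40 h with or without various retinoid concentrations. Luciferase read in extracts, normalized to β-galactosidase. Triplicate. Activity normalized to 9-cis-retinoic acid; EC50 = concentration giving 50% maximal response.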

[2] = target: T2, Retinoic acid receptor alpha (Homo sapiens, UniProt P10276); assay: Transcriptional activation in CV-1 cells expressing RAR-alpha receptor; format: cell-based; outline: as §1
T2 sequence (P10276 whole entry): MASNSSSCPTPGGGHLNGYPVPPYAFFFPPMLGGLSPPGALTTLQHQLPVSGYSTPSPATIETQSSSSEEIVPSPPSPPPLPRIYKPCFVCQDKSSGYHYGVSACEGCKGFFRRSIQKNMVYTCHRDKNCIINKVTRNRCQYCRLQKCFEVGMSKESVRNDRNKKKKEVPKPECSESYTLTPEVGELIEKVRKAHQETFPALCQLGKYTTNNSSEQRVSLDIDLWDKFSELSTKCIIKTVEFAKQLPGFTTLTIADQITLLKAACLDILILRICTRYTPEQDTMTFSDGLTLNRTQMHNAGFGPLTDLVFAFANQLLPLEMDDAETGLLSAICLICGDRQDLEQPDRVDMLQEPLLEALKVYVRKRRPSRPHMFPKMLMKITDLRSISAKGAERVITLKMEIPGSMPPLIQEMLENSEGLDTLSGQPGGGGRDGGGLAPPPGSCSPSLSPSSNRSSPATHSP

[3] = target: T3, Retinoic acid receptor gamma (Homo sapiens, UniProt P13631); assay: Transcriptional activation in CV-1 cells expressing RAR-gamma receptor; format: cell-based; outline: as §1
T3 sequence (P13631 whole entry): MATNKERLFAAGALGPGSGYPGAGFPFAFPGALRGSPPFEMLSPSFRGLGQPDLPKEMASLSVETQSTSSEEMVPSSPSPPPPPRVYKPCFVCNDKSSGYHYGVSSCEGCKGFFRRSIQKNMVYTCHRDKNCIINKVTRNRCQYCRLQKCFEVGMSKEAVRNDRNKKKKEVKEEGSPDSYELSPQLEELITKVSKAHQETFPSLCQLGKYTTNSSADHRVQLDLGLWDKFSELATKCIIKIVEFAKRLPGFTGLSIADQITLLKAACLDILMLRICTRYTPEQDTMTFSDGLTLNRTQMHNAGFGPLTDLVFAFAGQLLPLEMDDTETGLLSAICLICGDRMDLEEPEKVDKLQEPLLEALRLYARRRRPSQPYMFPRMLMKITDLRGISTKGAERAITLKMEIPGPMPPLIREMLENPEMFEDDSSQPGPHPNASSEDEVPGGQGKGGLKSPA

[4] = target: T4, Retinoic acid receptor RXR-alpha (Homo sapiens, UniProt P19793); assay: Transcriptional activation in CV-1 cells expressing RXR-alpha receptor
T4 sequence (P19793 whole entry): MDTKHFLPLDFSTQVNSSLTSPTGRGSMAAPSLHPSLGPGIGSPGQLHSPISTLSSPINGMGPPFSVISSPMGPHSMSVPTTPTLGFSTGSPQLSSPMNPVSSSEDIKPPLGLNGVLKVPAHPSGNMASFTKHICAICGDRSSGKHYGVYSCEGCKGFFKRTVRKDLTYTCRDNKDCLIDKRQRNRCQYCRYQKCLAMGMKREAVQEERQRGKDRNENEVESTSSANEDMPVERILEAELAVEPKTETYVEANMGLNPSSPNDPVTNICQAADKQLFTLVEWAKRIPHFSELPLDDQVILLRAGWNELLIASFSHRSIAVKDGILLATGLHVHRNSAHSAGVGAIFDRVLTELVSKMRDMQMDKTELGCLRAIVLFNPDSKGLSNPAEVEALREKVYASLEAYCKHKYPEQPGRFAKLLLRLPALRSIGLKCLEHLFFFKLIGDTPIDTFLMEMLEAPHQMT

[5] = target: T4, Retinoic acid receptor RXR-alpha; assay: Transcriptional activation in CV-1 cells expressing RXR-alpha receptor;not active
[6] = target: T2, Retinoic acid receptor alpha; assay: Transcriptional activation in CV-1 cells expressing RAR-alpha receptor; Not active; format: cell-based; outline: as §1

Row | Compound | EC50 [1] [nM] | EC50 [2] [nM] | EC50 [3] [nM] | EC50 [4] [nM] | EC50 [5] | EC50 [6]
1 | CC(/C=C/C=C(\C)c1ccc2c(c1)C(C)(C)CS2)=C\C(=O)O | 1200 | 1000 | 8 | 2600 | – | –
2 | COC(=O)c1ccc(/C=C(\C)c2ccc3c(c2)C(C)(C)CO3)cc1 | 430 | – | 400 | – | Not Active | Not Active
3 | C/C(=C\c1ccc(C(=O)O)cc1)c1ccc2c(c1)C(C)(C)CCO2 | 190 | 1100 | 200 | – | Not Active | –
4 | CC(/C=C/C=C(\C)c1ccc2c(c1)C(C)(C)CO2)=C\C(=O)O | 770 | 800 | 230 | 2800 | – | –
5 | COC(=O)c1ccc(/C=C(\C)c2ccc3c(c2)C(C)(C)CCS3)cc1 | 110 | 620 | 84 | – | Not Active | –
6 | C/C(=C\c1ccc(C(=O)O)cc1)c1ccc2c(c1)C(C)(C)CO2 | 320 | 2300 | 460 | – | Not Active | –
7 | COC(=O)c1ccc(/C=C(\C)c2ccc3c(c2)C(C)(C)CCO3)cc1 | 140 | 1100 | 330 | – | Not Active | –

Now those with a lower EC50 [1], led by results:

Row | EC50 [1] [nM] | EC50 [2] [nM] | EC50 [3] [nM] | EC50 [4] [nM] | EC50 [5] | EC50 [6] | Compound
8 | 72 | 740 | 39 | 2800 | – | – | CC(/C=C/C=C(\C)c1ccc2c(c1)C(C)(C)CCO2)=C\C(=O)O
9 | 43 | 1400 | 12 | 2700 | – | – | CC(/C=C/C=C(\C)c1ccc2c(c1)C(C)(C)CCS2)=C\C(=O)O
10 | 18 | 420 | 30 | – | Not Active | – | C/C(=C\c1ccc(C(=O)O)cc1)c1ccc2c(c1)C(C)(C)CS2
